Values after ≈ are worked out from the molar mass of the structure shown. Active and inactive are the calls of the source. No cut-off for these calls is given here.
Experiments:
[1] = Half life in simulated gastric fluid at pH 1.2 in absence of pepsin at 100 uM incubated at 37 degreeC up to 24 hrs by UPHLC analysis; format: ADME; settings: simulated gastric fluid without pepsin
Summary of the method: (§1)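 A 10 mM DMSO stock was diluted to 100 μM in PBS (pH 7.4, 50 mM) or pepsin-free SGF (pH 1.2) and held at 37 ± 0.5 °C for 24 h. Timed aliquots were quantified by reverse-phase UHPLC-DAD against calibration curves (1.56–100 ppm), tracking the parent compound plus aminoacetate and corticosteroid metabolites. Pseudo-first-order t1/2 was calculated; n = 3.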

[2] = Half life in PBS at pH 7.4 at 100 uM incubated at 37 degreeC up to 24 hrs by UPHLC analysis; format: ADME; summary of the method: as §1
[3] = biological target: Albumin (Bos taurus, UniProt P02769); experiment: Stability in 3% bovine serum albumin assessed as parent compound remaining at 200 uM incubated at 37 degreeC for 10 mins by UHPLC analysis; format: ADME; settings: cattle, 3% bovine serum albumin solution, read-out: Stability
Sequence of Albumin (P02769 whole entry): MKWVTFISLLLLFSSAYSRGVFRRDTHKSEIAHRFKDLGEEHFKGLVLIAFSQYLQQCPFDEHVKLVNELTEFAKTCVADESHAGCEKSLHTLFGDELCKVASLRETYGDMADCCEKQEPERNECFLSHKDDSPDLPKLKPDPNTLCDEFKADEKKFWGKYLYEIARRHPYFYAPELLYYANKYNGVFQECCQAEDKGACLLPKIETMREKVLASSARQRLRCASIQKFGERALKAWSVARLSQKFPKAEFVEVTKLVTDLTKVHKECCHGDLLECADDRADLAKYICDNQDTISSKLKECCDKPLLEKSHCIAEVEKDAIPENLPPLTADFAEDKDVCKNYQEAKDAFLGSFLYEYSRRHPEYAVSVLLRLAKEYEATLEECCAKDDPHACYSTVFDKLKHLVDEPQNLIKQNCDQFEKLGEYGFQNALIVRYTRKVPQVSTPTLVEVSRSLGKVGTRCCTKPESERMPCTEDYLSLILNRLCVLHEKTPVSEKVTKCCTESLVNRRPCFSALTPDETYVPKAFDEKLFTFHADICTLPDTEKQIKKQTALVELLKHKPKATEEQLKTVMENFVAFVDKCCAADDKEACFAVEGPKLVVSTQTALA
Summary of the method: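 A 10 mM DMSO stock was diluted to 200 μM in 3 % BSA in PBS and incubated at 37 ± 0.5 °C for up to 4 h. Timed samples were deproteinized with an equal volume of acetonitrile/0.1 % TFA, centrifuged, filtered and quantified by UHPLC. Results are given as pseudo-first-order t1/2 or % parent remaining at 10 min; n ≥ 3.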

[4] = Solubility of compound in simulated gastric fluid at pH 1.2 in absence of pepsin at 5 mg incubated at 25 degreeC for 6 hrs by UHPLC analysis; format: ADME; settings: simulated gastric fluid without pepsin
Summary of the method: (§2)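 Solid compound (5 mg) was shaken in 1 mL water, PBS (pH 7.4, 50 mM) or pepsin-free SGF (pH 1.2) for 6 h at 25 °C. Suspensions were filtered (0.45 μm) and the filtrate quantified by UHPLC, reported in mg/L; triplicate, mean values.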

[5] = Solubility of compound in PBS at pH 7.4 at 5 mg incubated at 25 degreeC for 6 hrs by UHPLC analysis; format: physicochemical; summary of the method: as §2
[6] = Solubility of compound in water at 5 mg incubated at 25 degreeC for 6 hrs by UHPLC analysis; format: physicochemical; summary of the method: as §2
[7] = Induction of H2S release in PBS at pH 7.4 at 100 uM measured after 30 mins by free radical analyzer; format: physicochemical; settings: buffer, pH 7.4, 0.5 h
Summary of the method: (§3)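 An H2S-selective mini-electrode was equilibrated in PBS pH 7.4, and compound was added to 100 μM final (1 % DMSO). Amperometric current was recorded for 30 min, with or without L-cysteine 4 mM added 10 min before. Current was converted to H2S using NaHS calibration (1–10 µM, pH 4.0); mean ± SEM.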

[8] = Induction of H2S release in PBS at pH 7.4 at 100 uM pretreated with L-Cys for 10 mins followed by compound addition and measured after 30 mins by free radical analyzer; format: physicochemical; settings: buffer, pH 7.4, 0.5 h; summary of the method: as §3
[9] = test system: RBL-2H3; experiment: Cytotoxicity against rat RBL-2H3 cells assessed as reduction cell viability at 100 uM after 24 hrs by WST assay; format: toxicity, cell-based; settings: rbl-2h3, 24 h
Summary of the method: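 RBL-2H3 cells were grown in MEM with 10 % FBS, 10^4 cells/well, and attached for 24 h. They were then exposed 24 h to 100 μM compound (final) or 0.1 % DMSO. WST-1 (1:10) was added for 60 min at 37 °C and absorbance read at 450 nm. Viability is expressed as % of vehicle; mean ± SEM.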

[10] = test system: RBL-2H3; experiment: Inhibition of mast cell degranulation in DNP-HSA antigen sensitized rat RBL-2H3 cells assessed as reduction in beta-hexoaminosidase release at 100 uM preincubated for 5 mins followed by DNP addition and measured after 1 hr by multiplate reader; format: functional, cell-based; settings: time 65.0 min
Summary of the method: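 RBL-2H3 cells (72×10^3/well) were sensitized overnight with anti-DNP IgE 0.50 µg/ml, then moved to phenol-free DMEM with 1 mg/ml BSA. Cells were preincubated 5 min at 37 °C with 0.1 % DMSO, cromolyn 1 mM or compound 100 μM, then challenged with DNP-HSA 10 ng/ml. After 1 h, supernatant was incubated 1 h with 1.4 mM p-nitrophenyl-N-acetyl-β-D-glucosaminide (citrate pH 4.2), stopped with Trizma pH 9.4, and read at 405 nm.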

[11] = test system: Mus musculus; experiment: Anti-asthmatic activity in OVA-induced female BALB/c mouse model assessed as inhibition of bronchial hyperreactivity at 3.512 x 10^-6M, ip for 30 min before every ovalbumin challenge on day 0 and 7 and measured after 21 days by isometric force transducer analysis; format: functional, organism-based; settings: dose 3.512 10^-6M, time 21.0 day
Summary of the method: (§4)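 Female BALB/c mice (20 g, 8 weeks) sensitized s.c. with 100 μg ovalbumin adsorbed to 13.3 mg aluminum hydroxide gel (0.4 ml) on days 0 and 7; saline controls. Test agent (1–2 mg/kg, or equimolar 3,51 × 10^-6 mol) or vehicle given ip 30 min before each OVA dose. Killed day 21 by enflurane overdose; lungs, bronchi, blood collected.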

[12] = test system: Mus musculus; experiment: Anti-asthmatic activity in OVA-induced female BALB/c mouse model assessed as reduction in lung damage at 3.512 x 10^-6M, ip for 30 min before every ovalbumin challenge on day 0 and 7 and measured after 21 days by H and E staining based microscopic analysis; format: functional, organism-based; settings: dose 3.512 10^-6M, time 21.0 day; summary of the method: as §4
[13] = test system: Mus musculus; experiment: Anti-asthmatic activity in OVA-induced female BALB/c mouse model assessed as reduction in IgE level in plasma at 3.512 x 10^-6M, ip for 30 min before every ovalbumin challenge on day 0 and 7 and measured after 21 days by ELISA; format: functional, organism-based; settings: dose 3.512 10^-6M, time 21.0 day; summary of the method: as §4
[14] = test system: Mus musculus; experiment: Anti-asthmatic activity in OVA-induced female BALB/c mouse model assessed as reduction in pulmonary IL-13 level at 3.512 x 10^-6M, ip for 30 min before every ovalbumin challenge on day 0 and 7 and measured after 21 days by ELISA; format: functional, organism-based; settings: dose 3.512 10^-6M, time 21.0 day; summary of the method: as §4

half-life at 100 µM [1] [h] | half-life at 100 µM [2] [h] | remaining at 10 min, 200 µM [3] [%] | solubility at 6 h [4] [µg/mL] | solubility at 6 h [5] [µg/mL] | solubility at 6 h [6] [µg/mL] | Activity [7] | Activity [8] | Compound | Activity [9] | inhibition [10] | Activity [11] | Activity [12] | Activity [13] | Activity [14]
> 24 | > 24 | 23 | < 0.1 | < 0.1 | < 0.1 | ~ 2 uM | ~ 2 uM | CCCC1O[C@@H]2C[C@H]3[C@@H]4CCC5=CC(=O)C=C[C@]5(C)[C@H]4[C@@H](O)C[C@]3(C)[C@]2(C(=O)COC(=O)CN=C=S)O1 (stereo partly drawn) | Non-Toxic | Active |  |  |  | 
 |  |  |  |  |  |  |  | C[C@]12C=CC(=O)C=C1CC[C@@H]1[C@@H]2C(=O)C[C@@]2(C)[C@H]1CC[C@]2(O)C(=O)COC(=O)CN |  | Active |  |  |  | 
10 | 0.7 | 6 | < 0.1 | < 0.1 | 0.14 (≈ 0.285 µM) | ~ 2 uM | ~ 2 uM | C[C@@H]1C[C@H]2[C@@H]3CCC4=CC(=O)C=C[C@]4(C)[C@@]3(F)[C@@H](O)C[C@]2(C)[C@@]1(O)C(=O)COC(=O)CN=C=S | Non-Toxic | Active |  |  |  | 
 |  |  |  |  |  |  |  | C[C@]12C=CC(=O)C=C1CC[C@@H]1[C@@H]2[C@@H](O)C[C@@]2(C)[C@H]1C[C@H]1O[C@@H](C3CCCCC3)O[C@]12C(=O)COC(=O)CN |  | Active | inactive | inactive | Active | inactive

Compound | half-life at 100 µM [1] [h] | half-life at 100 µM [2] [h] | remaining at 10 min, 200 µM [3] [%] | solubility at 6 h [4] [µg/mL] | solubility at 6 h [5] [µg/mL] | solubility at 6 h [6] [µg/mL] | Activity [7] | Activity [8] | Activity [9] | inhibition [10] | Activity [11] | Activity [12] | Activity [13] | Activity [14]
[Na+].[SH-] [SODIUM HYDROSULFIDE] |  |  |  |  |  |  | <= 20 uM | <= 20 uM |  |  |  |  |  | 
